# Data: ChEMBL document CHEMBL1122622, “Carbocyclic analogues of xylofuranosylpurine nucleosides. Synthesis and antitumor activity” (J Med Chem, 1984)
# Substrate: Nc1ncnc2c1ncn2[C@@H]1O[C@H](CO)[C@@H](O)[C@H]1O
# Experiment: Compound was evaluated for the kinetic constant on adenosine deaminase and expressed as Km
# Procedure, shortened: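 Calf intestinal adenosine deaminase (type III). Adenosine was mixed with a range of test compound concentrations in 1 mL 0.05 M phosphate buffer, pH 7.5, at 25 °C. Reactions were started with 20 milliunits of enzyme, and deamination was followed as the fall in absorbance at 265 nm. Kinetic constants came from Wilkinson analysis, with each point the mean of triplicates.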
protein,measurement,value
"Adenosine deaminase (Mus musculus), P03958 (protein) MAQTPAFNKPKVELHVHLDGAIKPETILYFGKKRGIALPADTVEELRNIIGMDKPLSLPGFLAKFDYYMPVIAGCREAIKRIAYEFVEMKAKEGVVYVEVRYSPHLLANSKVDPMPWNQTEGDVTPDDVVDLVNQGLQEGEQAFGIKVRSILCCMRHQPSWSLEVLELCKKYNQKTVVAMDLAGDETIEGSSLFPGHVEAYEGAVKNGIHRTVHAGEVGSPEVVREAVDILKTERVGHGYHTIEDEALYNRLLKENMHFEVCPWSSYLTGAWDPKTTHAVVRFKNDKANYSLNTDDPLIFKSTLDTDYQMTKKDMGFTEEEFKRLNINAAKSSFLPEEEKKELLERLYREYQ",Km,7.8 µM
